Assay results taken from ChEMBL document CHEMBL1157101, “A series of alpha-heterocyclic carboxaldehyde thiosemicarbazones inhibit topoisomerase IIalpha catalytic activity” (J Med Chem, 2010).
Structures can show the parent of a compound that is named as a salt. Active and inactive are the calls of the source. The rule behind the calls is not given here.

Experiments:
[1] = target: T1, DNA topoisomerase 2-alpha (Homo sapiens, UniProt P11388); experiment: Inhibition of human topoisomerase 2 alpha-mediated decatenation of kDNA at 100 uM after 15 mins
T1 sequence (P11388 whole entry): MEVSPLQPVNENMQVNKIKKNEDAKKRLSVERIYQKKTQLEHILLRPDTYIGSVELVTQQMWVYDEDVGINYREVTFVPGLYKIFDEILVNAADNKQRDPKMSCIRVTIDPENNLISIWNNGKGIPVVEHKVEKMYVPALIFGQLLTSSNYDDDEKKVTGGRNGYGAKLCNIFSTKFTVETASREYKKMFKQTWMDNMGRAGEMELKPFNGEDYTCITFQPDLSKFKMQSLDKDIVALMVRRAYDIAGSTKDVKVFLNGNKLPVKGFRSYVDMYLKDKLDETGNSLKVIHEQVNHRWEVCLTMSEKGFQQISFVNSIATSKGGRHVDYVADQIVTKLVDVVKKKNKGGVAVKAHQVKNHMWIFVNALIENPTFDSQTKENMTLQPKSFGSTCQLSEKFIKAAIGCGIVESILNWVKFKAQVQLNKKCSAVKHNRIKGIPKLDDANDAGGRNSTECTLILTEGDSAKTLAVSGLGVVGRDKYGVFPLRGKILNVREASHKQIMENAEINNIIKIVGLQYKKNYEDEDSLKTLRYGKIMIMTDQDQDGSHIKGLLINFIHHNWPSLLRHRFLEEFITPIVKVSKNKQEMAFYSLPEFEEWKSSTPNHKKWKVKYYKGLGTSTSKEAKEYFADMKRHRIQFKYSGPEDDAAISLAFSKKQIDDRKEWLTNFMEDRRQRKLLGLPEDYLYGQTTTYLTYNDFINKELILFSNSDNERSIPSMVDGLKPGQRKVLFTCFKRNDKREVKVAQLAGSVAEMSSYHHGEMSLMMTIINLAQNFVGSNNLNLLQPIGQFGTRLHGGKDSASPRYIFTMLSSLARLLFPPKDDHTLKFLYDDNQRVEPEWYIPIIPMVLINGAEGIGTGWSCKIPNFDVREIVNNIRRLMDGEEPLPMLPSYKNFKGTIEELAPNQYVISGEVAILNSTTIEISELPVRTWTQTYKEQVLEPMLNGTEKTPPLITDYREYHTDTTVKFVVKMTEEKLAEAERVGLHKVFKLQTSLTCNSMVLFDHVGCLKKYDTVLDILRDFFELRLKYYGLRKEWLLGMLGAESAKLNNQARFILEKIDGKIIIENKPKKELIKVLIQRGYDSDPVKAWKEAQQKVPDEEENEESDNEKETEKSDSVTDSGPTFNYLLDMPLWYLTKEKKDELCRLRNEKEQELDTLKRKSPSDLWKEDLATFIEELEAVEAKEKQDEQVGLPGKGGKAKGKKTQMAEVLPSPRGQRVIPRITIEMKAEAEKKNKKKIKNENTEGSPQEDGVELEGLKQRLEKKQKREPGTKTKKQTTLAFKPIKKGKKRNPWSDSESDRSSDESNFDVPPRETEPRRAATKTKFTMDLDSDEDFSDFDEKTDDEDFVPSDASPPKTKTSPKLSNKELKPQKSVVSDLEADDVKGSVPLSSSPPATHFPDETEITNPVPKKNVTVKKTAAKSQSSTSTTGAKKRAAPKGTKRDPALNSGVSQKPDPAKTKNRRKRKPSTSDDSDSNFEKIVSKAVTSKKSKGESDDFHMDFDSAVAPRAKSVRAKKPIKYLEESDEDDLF

HL-60 = experiment: Antiproliferative activity against human HL60 cells after 72 hrs by sulforhodamine B assay; assay type: functional, cell-based; conditions: HL-60, 72 h, in the assay text read “MTT assay” for “sulforhodamine B assay”
Summary of the method: (§1)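 Cells seeded and exposed in triplicate to graded compound concentrations for 72 h. Suspension cells read by MTT conversion to coloured product; adherent cells read by sulforhodamine B. IC50 (50% growth inhibition versus untreated control) derived by the Logit method.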

SGC-7901 = experiment: Antiproliferative activity against human SGC7901 cells after 72 hrs by sulforhodamine B assay; assay type: functional, cell-based; conditions: SGC-7901, 72 h; summary of the method: as §1
HT-29 [2] = experiment: Antiproliferative activity against human HT-29 cells after 72 hrs by sulforhodamine B assay; assay type: functional, cell-based; conditions: HT-29, 72 h; summary of the method: as §1
HeLa = experiment: Antiproliferative activity against human HeLa cells after 72 hrs by sulforhodamine B assay; assay type: functional, cell-based; summary of the method: as §1
[3] = Antiproliferative activity against human K562/A02 cells after 72 hrs by sulforhodamine B assay; assay type: functional, cell-based; conditions: K562/A02, 72 h, in the assay text read “MTT assay” for “sulforhodamine B assay”; summary of the method: as §1
[4] = Antiproliferative activity against human MCF7/ADR cells after 72 hrs by sulforhodamine B assay; assay type: functional, cell-based; conditions: NCI/ADR-RES; summary of the method: as §1
Nucleic Acid [5] = experiment: Inhibition of Fenton's reaction mediated DNA strand break in Escherichia coli pBR322 by gel electrophoresis; assay type: nucleic-acid assay
Summary of the method: (§2)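 pBR322 (0.2 μg) incubated 30 min at room temperature in 13 mM Hepes pH 7.2 with 1 mM H2O2 and 10 μM FeSO4 plus compound. Run on 1% agarose containing 0.1 μg/mL ethidium bromide at 90 V for 60 min. Bands quantified; % supercoiled = 1.4SC/(L+OC+1.4SC)×100.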

HT-29 [6] = experiment: Cell cycle arrest in nocodazole pretreated human HT-29 cells assessed as accumulation at M phase at 10 uM after 24 hrs; assay type: functional, cell-based
Summary of the method: (§3)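 HT-29 cells stained with propidium iodide; cell-cycle distribution determined by flow cytometry.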

Nucleic Acid [7] = experiment: Inhibition of Fenton's reaction mediated DNA strand break in Escherichia coli pBR322 at 1 to 100 uM by gel electrophoresis; assay type: nucleic-acid assay; summary of the method: as §2
Nucleic Acid [8] = experiment: Inhibition of Fenton's reaction mediated DNA strand break in Escherichia coli pBR322 at 0.1 to 1 uM by gel electrophoresis; assay type: nucleic-acid assay; summary of the method: as §2
[9] = target: T1, DNA topoisomerase 2-alpha; experiment: Inhibition of human topoisomerase 2alpha-mediated relaxation of pBR322 up to 125 uM
HT-29 [10] = experiment: Cell cycle arrest in nocodazole pretreated human HT-29 cells assessed as accumulation at M phase at 5 uM after 24 hrs; assay type: functional, cell-based; summary of the method: as §3

SMILES | IC50 (HL-60) [µM] | IC50 (SGC-7901) [µM] | IC50 (HT-29 [2]) [µM] | IC50 (HeLa) [µM] | further results
NC(=S)N/N=C/c1ccc2cccnc2n1 | > 100 | > 100 | 12.8 | > 100 | inhibition (active/not active) [1]: inactive
COc1cccc2c1C(=O)c1c(O)c3c(c(O)c1C2=O)C[C@@](O)(C(=O)CO)C[C@@H]3O[C@H]1C[C@H](N)[C@H](O)[C@H](C)O1 [DOXORUBICIN HYDROCHLORIDE] | – | – | – | – | IC50 [3]: 23.8 µM; IC50 [4]: 44.9 µM
Fc1ccccc1NC(=S)N/N=C/c1ccc2ccccc2n1 | > 100 | > 100 | > 100 | > 100 | –
NC(=S)N/N=C/c1cc2ccccc2s1 | > 100 | > 100 | 99.2 | 6.77 | inhibition (active/not active) [1]: inactive
CN(C)C(=S)N/N=C/c1nc2ccccc2s1 | 3.68 | 0.83 | 0.25 | 2.1 | inhibition (active/not active) [1]: Active
FC(F)(F)c1ccc(NC(=S)N/N=C/c2ccc3ccccc3n2)cc1 | 34.9 | 72.2 | 63.9 | 59.1 | –
NC(=S)N/N=C/c1cnc2ccccc2n1 | > 100 | > 100 | > 100 | > 100 | –
COc1ccc(C)cc1NC(=S)N/N=C/c1ccc2ccccc2n1 | > 100 | > 100 | > 100 | > 100 | –
S=C(N/N=C/c1ccc2ccccc2n1)Nc1cccc(Cl)c1 | 28.8 | 61.3 | 48.1 | 52.5 | –
Cc1csc2sc(/C=N/NC(N)=S)c(C)c12 | > 100 | > 100 | 57.5 | 1.12 | inhibition (active/not active) [1]: inactive
S=C(N/N=C/c1ccc2ccccc2n1)Nc1ccccc1Br | > 100 | > 100 | > 100 | > 100 | –
CC(=O)N(O)CCCCCNC(=O)CCC(=O)N(O)CCCCCNC(=O)CCC(=O)N(O)CCCCCN | – | – | – | – | inhibition (Nucleic Acid [5]): Dose-dependent effect; Activity (HT-29 [6]): Active; inhibition (Nucleic Acid [7]): Active; inhibition (Nucleic Acid [8]): Active; inhibition [9]: inactive; Activity (HT-29 [10]): Active
COc1ccccc1NC(=S)N/N=C/c1ccc2ccccc2n1 | 91.7 | > 100 | > 100 | > 100 | –
COc1ccc(NC(=S)N/N=C/c2ccc3ccccc3n2)cc1 | 43.8 | 89.6 | 82.3 | 72.6 | –

Further molecules by falling IC50 (HL-60), results first:

IC50 (HL-60) [µM] | IC50 (SGC-7901) [µM] | IC50 (HT-29 [2]) [µM] | IC50 (HeLa) [µM] | SMILES | further results
78.3 | 92.9 | 85.5 | 86 | Cc1ccc(NC(=S)N/N=C/c2ccc3ccccc3n2)cc1 | –
73.2 | > 100 | 42.2 | > 100 | Cc1ccccc1NC(=S)N/N=C/c1ccc2ccccc2n1 | inhibition (active/not active) [1]: inactive
71.2 | 79.4 | 82.4 | 74.5 | COc1cccc(NC(=S)N/N=C/c2ccc3ccccc3n2)c1 | –
21.9 | 53.7 | 75.7 | 62.8 | S=C(NCc1ccccc1)N/N=C/c1ccc2ccccc2n1 | –
13.2 | 20.7 | 18.1 | 18.8 | FC(F)(F)c1ccccc1NC(=S)N/N=C/c1ccc2ccccc2n1 | –
9.13 | 26.5 | 17 | 27.4 | S=C(N/N=C/c1ccc2ccccc2n1)Nc1ccccc1 | –
